Reference: ChEMBL document CHEMBL3792377, “Synthesis and characterization of a series of chiral alkoxymethyl morpholine analogs as dopamine receptor 4 (D4R) antagonists” (Bioorg Med Chem Lett, 2016)

Assays:
D(2) dopamine receptor [1] = biological target: T1, D(2) dopamine receptor (Homo sapiens, UniProt P14416); test: Displacement of [3H]-Spiperone from human recombinant dopamine D2L receptor expressed in CHO cells at 10 uM relative to control; assay type: cell-based
Outline: (§1)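 Off-target dopamine receptor radioligand binding (D1, D2L, D2S, D3, D5), run as a contract assay. Test compound at a single concentration of 10 µM, reported as % inhibition of specific binding, measured in duplicate.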

D(1A) dopamine receptor = D(1A) dopamine receptor (Homo sapiens, UniProt P21728); test: Displacement of [3H]-SCH-23390 from human recombinant dopamine D1 receptor expressed in CHO cells at 10 uM relative to control; assay type: cell-based; outline: as §1
D(4) dopamine receptor = biological target: T2, D(4) dopamine receptor (Homo sapiens, UniProt P21917); test: Displacement of [3H]-Spiperone from human recombinant dopamine D4 receptor expressed in CHOK1 cells; assay type: cell-based, CHO-K1
T2 sequence (P21917 whole entry): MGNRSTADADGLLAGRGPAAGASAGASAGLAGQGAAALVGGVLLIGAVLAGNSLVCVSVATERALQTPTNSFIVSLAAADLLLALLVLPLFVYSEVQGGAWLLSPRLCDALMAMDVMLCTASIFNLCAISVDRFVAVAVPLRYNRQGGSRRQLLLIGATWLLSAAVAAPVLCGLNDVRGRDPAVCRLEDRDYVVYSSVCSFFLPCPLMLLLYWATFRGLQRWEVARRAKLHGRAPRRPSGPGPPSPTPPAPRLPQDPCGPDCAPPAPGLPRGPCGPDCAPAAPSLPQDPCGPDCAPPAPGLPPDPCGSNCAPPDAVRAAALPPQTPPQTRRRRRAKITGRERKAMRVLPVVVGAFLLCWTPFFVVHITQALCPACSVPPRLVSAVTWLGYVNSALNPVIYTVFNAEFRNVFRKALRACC
Outline: (§2)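 Radioligand binding at human D4 receptor using [3H]-spiperone, run as a contract assay in duplicate. IC50 and Ki were derived from concentration–response data. Single-point values are % inhibition of specific binding at 10 µM test compound.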

D(2) dopamine receptor [2] = biological target: T1, D(2) dopamine receptor; test: Displacement of [3H]-Spiperone from human recombinant dopamine D2S receptor expressed in CHO cells at 10 uM relative to control; assay type: cell-based; outline: as §1
D(3) dopamine receptor = D(3) dopamine receptor (Homo sapiens, UniProt P35462); test: Displacement of [3H]-Spiperone from human recombinant dopamine D3 receptor expressed in CHO cells at 10 uM relative to control; assay type: cell-based; outline: as §1
D(1B) dopamine receptor = D(1B) dopamine receptor (Homo sapiens, UniProt P21918); test: Displacement of [3H]-SCH-23390 from human recombinant dopamine D5 receptor expressed in CHO cells at 10 uM relative to control; assay type: cell-based; outline: as §1
[3] = Fraction unbound in human plasma by equilibrium dialysis method; assay type: ADME, cell-free
Plasma = test: Fraction unbound in rat plasma by equilibrium dialysis method; assay type: ADME, cell-free
[4] = biological target: T3, D(4) dopamine receptor (Homo sapiens) (UniProt P21917); test: Displacement of [3H]-Spiperone from human recombinant dopamine D4 receptor expressed in CHOK1 cells at 10 uM relative to control; assay type: cell-based; conditions: CHO-K1; outline: as §2
T3 sequence (whole entry): T2 sequence (P21917 whole entry)

[5] = Plasma concentration in rat at 0.25 mg/kg, iv administered through cassette dosing at 0.25 hrs; assay type: ADME, organism-based
[6] = Drug uptake in rat brain at 0.25 mg/kg, iv administered through cassette dosing at 0.25 hrs; assay type: ADME, organism-based; conditions: read-out: Drug uptake
[7] = Ratio of drug level in brain to plasma in rat at 0.25 mg/kg, iv administered through cassette dosing at 0.25 hrs; assay type: ADME, organism-based

Chain of D(1A) dopamine receptor (P21728 whole entry): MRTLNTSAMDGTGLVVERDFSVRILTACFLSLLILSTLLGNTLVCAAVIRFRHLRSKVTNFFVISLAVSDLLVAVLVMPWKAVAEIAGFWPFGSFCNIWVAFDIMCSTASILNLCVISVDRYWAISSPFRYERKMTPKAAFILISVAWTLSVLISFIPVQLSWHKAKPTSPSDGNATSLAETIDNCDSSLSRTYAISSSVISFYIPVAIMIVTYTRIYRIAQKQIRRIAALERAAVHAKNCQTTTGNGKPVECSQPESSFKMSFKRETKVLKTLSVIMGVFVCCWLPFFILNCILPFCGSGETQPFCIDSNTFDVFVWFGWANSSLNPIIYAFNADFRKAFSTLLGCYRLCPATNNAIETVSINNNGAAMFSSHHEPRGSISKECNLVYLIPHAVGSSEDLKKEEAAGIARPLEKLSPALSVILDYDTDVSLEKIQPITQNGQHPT
Chain of D(1B) dopamine receptor (P21918 whole entry): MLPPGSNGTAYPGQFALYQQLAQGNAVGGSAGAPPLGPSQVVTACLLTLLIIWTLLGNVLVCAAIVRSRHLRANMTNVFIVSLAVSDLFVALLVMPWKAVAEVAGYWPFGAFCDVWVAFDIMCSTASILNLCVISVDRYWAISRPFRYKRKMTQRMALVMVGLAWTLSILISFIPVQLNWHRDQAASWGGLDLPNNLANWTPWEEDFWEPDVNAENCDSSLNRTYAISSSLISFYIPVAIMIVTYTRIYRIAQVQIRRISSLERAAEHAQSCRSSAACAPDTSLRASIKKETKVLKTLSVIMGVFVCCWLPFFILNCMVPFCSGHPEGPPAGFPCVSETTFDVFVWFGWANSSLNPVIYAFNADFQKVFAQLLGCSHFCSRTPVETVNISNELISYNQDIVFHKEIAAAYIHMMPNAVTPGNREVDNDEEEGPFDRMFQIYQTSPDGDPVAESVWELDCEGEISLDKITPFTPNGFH
Chain of D(3) dopamine receptor (P35462 whole entry): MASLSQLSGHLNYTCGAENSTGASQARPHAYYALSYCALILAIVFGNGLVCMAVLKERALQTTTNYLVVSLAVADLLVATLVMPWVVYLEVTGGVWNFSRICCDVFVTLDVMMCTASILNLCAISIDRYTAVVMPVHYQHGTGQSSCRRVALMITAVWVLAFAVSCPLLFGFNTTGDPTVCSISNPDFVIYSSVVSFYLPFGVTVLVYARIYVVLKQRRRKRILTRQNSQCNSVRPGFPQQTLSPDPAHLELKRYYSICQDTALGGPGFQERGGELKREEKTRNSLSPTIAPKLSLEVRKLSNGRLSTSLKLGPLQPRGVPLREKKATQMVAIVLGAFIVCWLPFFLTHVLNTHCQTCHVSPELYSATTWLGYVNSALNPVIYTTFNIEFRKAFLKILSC
T1 sequence (P14416 whole entry): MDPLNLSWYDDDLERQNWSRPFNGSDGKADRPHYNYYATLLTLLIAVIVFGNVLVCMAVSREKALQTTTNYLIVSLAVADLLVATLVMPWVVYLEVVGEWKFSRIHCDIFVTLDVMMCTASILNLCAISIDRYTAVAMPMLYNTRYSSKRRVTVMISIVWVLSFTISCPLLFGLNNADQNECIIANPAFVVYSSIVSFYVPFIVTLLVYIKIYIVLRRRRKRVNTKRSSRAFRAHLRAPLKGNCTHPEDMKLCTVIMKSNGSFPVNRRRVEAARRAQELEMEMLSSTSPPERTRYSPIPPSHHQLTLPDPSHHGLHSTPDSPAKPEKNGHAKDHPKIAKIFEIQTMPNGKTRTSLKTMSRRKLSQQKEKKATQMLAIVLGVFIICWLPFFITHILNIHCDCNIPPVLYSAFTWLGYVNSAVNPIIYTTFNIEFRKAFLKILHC

IC50 (D(4) dopamine receptor) [nM] | Ki (D(4) dopamine receptor) [nM] | Structure (SMILES) | further results
58 | 15.9 | c1ccc(OC[C@@H]2CN(Cc3ccc4[nH]ccc4c3)CCO2)cc1 | inhibition (D(2) dopamine receptor [1]): 64%; inhibition (D(1A) dopamine receptor): < 50%; inhibition (D(2) dopamine receptor [2]): 64%; inhibition (D(3) dopamine receptor): < 50%; inhibition (D(1B) dopamine receptor): < 50%; Fu [3]: 0.035; Fu (Plasma): 0.069
1110 | 310 | c1ccc(OC[C@@H]2CN(Cc3ccc4ccccc4n3)CCO2)cc1 | 
97 | 27 | Clc1ccc(CN2CCO[C@H](COc3ccccc3)C2)cc1Cl | Fu [3]: 0.002; Fu (Plasma): 0.006
58 | 16.1 | CSc1ccc(CN2CCO[C@H](COc3ccccc3)C2)cc1 | 
92 | 26 | COc1ccc(CN2CCO[C@H](COc3cccc(F)c3)C2)cc1 | 
 |  | COc1cc(CN2CCO[C@H](COc3cccc(F)n3)C2)ccc1Cl | inhibition [4]: -3%
18.9 | 5.2 | Fc1ccc2c(CN3CCO[C@H](COc4ccccc4)C3)c[nH]c2c1 | inhibition (D(2) dopamine receptor [1]): 78%; inhibition (D(1A) dopamine receptor): < 50%; inhibition (D(2) dopamine receptor [2]): 76%; inhibition (D(3) dopamine receptor): < 50%; inhibition (D(1B) dopamine receptor): < 50%; Fu [3]: 0.017; Fu (Plasma): 0.047
76 | 21 | Fc1ccc2c(CN3CCO[C@H](COc4cccc(F)n4)C3)c[nH]c2c1 | inhibition (D(2) dopamine receptor [2]): < 50%; Fu [3]: 0.009; Fu (Plasma): 0.015
130 | 37 | Clc1ccc2[nH]cc(CN3CCO[C@H](COc4ccccc4)C3)c2c1 | 
 |  | COc1cc(CN2CCO[C@H](COc3ccccn3)C2)ccc1Cl | inhibition [4]: 34%
56 | 14.3 | COc1ccc(CN2CCO[C@H](COc3ccccc3)C2)cc1F | inhibition (D(2) dopamine receptor [1]): 78%; inhibition (D(1A) dopamine receptor): < 50%; inhibition (D(2) dopamine receptor [2]): 76%; inhibition (D(3) dopamine receptor): < 50%; inhibition (D(1B) dopamine receptor): < 50%; Fu [3]: 0.031; Fu (Plasma): 0.037; concentration at 0.25 h [5]: 14.7 ng/mL; concentration at 0.25 h [6]: 108 ng/g; Kp [7]: 7.38
210 | 59 | COc1ccc(CN2CCO[C@H](COc3cccnc3)C2)cc1 | 
150 | 43 | COc1ccc(CN2CCO[C@H](COc3ccccc3)C2)cc1OC | 
260 | 73 | COc1ccc(CN2CCO[C@H](COc3cccc(F)n3)C2)cc1Cl | 
103 | 47 | Clc1ccc(CN2CCO[C@H](COc3cccnc3)C2)cc1 | 
100 | 29 | Clc1ccc(CN2CCO[C@H](COc3cccc(Cl)n3)C2)cc1 | Fu [3]: 0.004; Fu (Plasma): 0.008
260 | 72 | FC1(F)Oc2ccc(CN3CCO[C@H](COc4ccccc4)C3)cc2O1 | 
19.5 | 5.4 | COc1ccc2c(CN3CCO[C@H](COc4ccccc4)C3)c[nH]c2c1 | inhibition (D(2) dopamine receptor [1]): 87%; inhibition (D(1A) dopamine receptor): < 50%; inhibition (D(2) dopamine receptor [2]): 82%; inhibition (D(3) dopamine receptor): 70%; inhibition (D(1B) dopamine receptor): < 50%; Fu [3]: 0.037; Fu (Plasma): 0.075
 |  | COc1ccc(CN2CCO[C@@H](COc3ccccc3)C2)cc1Cl | inhibition [4]: 35%

IC50 (D(4) dopamine receptor) [nM] | Ki (D(4) dopamine receptor) [nM] | Structure (SMILES) | further results
37 | 10.1 | COc1cc(CN2CCO[C@H](COc3cccc(F)c3)C2)ccc1Cl | inhibition (D(2) dopamine receptor [2]): < 50%; Fu [3]: 0.011; Fu (Plasma): 0.014
590 | 160 | c1ccc(OC[C@@H]2CN(Cc3cn4ccccc4n3)CCO2)cc1 | Fu [3]: 0.057; Fu (Plasma): 0.215
320 | 89 | Fc1ccc(CN2CCO[C@H](COc3ccccc3)C2)cc1C(F)(F)F | 
170 | 47 | Cn1ncc2cc(CN3CCO[C@H](COc4ccccc4)C3)ccc21 | Fu [3]: 0.039; Fu (Plasma): 0.074; concentration at 0.25 h [5]: 37.3 ng/mL; concentration at 0.25 h [6]: 83.1 ng/g; Kp [7]: 2.23
47 | 13.1 | COc1ccc(CN2CCO[C@H](COc3ccc(F)cc3)C2)cc1 | inhibition (D(2) dopamine receptor [1]): 88%; inhibition (D(1A) dopamine receptor): < 50%; inhibition (D(2) dopamine receptor [2]): 82%; inhibition (D(3) dopamine receptor): 76%; inhibition (D(1B) dopamine receptor): < 50%
64 | 17.8 | c1ccc(OC[C@@H]2CN(Cc3ccc4ccccc4c3)CCO2)cc1 | 
100 | 28 | COc1cc(CN2CCO[C@H](COc3cccc(C#N)c3)C2)ccc1Cl | 
150 | 42 | COc1ccc(OC[C@@H]2CN(Cc3ccc(Cl)cc3)CCO2)cc1 | 
460 | 130 | COc1ccc2[nH]cc(CN3CCO[C@H](COc4ccccc4)C3)c2c1 | 
2630 | 730 | Clc1ccc(CN2CCO[C@H](COc3ccccn3)C2)cc1 | 
 |  | COc1ccc(CN2CCO[C@H](COc3cncnc3)C2)cc1 | inhibition [4]: -4%
530 | 150 | Fc1ccc(CN2CCO[C@H](COc3ccccc3)C2)cc1F | 
38 | 10.4 | COc1ccc(CN2CCO[C@H](COc3ccccc3)C2)cc1Cl | inhibition (D(2) dopamine receptor [2]): < 50%; Fu [3]: 0.01; Fu (Plasma): 0.019
45 | 12.3 | Cc1ccc(CN2CCO[C@H](COc3ccccc3)C2)cc1C | inhibition (D(2) dopamine receptor [2]): < 50%
 |  | Clc1ccc(CN2CCO[C@H](COc3ncccn3)C2)cc1 | inhibition [4]: 31%
65 | 18.1 | c1ccc(OC[C@@H]2CN(Cc3n[nH]c4ccccc34)CCO2)cc1 | inhibition (D(2) dopamine receptor [2]): < 50%
39 | 10.8 | COc1ccc(CN2CCO[C@H](COc3cccc(F)c3)C2)cc1Cl | inhibition (D(2) dopamine receptor [2]): < 50%; Fu [3]: 0.006; Fu (Plasma): 0.013
130 | 35 | c1ccc(OC[C@@H]2CN(Cc3ncn4ccccc34)CCO2)cc1 | inhibition (D(2) dopamine receptor [2]): < 50%
38 | 10.4 | Fc1ccc(OC[C@@H]2CN(Cc3ccc(Cl)cc3)CCO2)cc1 | inhibition (D(2) dopamine receptor [1]): 83%; inhibition (D(1A) dopamine receptor): < 50%; inhibition (D(2) dopamine receptor [2]): 79%; inhibition (D(3) dopamine receptor): 51%; inhibition (D(1B) dopamine receptor): < 50%

IC50 (D(4) dopamine receptor) [nM] | Ki (D(4) dopamine receptor) [nM] | Structure (SMILES) | further results
180 | 51 | FC(F)(F)Oc1ccc(CN2CCO[C@H](COc3ccccc3)C2)cc1 | 
62 | 170 | Fc1ccc(CN2CCO[C@H](COc3ccccc3)C2)cc1Cl | 
130 | 37 | c1ccc(OC[C@@H]2CN(Cc3cccc4cc[nH]c34)CCO2)cc1 | 
460 | 130 | Fc1cccc(OC[C@@H]2CN(Cc3ccc(Cl)cc3)CCO2)n1 | 
42 | 11.6 | COc1cc(CN2CCO[C@H](COc3ccccc3)C2)ccc1Cl | inhibition (D(2) dopamine receptor [1]): 52%; inhibition (D(1A) dopamine receptor): < 50%; inhibition (D(2) dopamine receptor [2]): 60%; inhibition (D(3) dopamine receptor): < 50%; inhibition (D(1B) dopamine receptor): < 50%; Fu [3]: 0.01; Fu (Plasma): 0.025
380 | 110 | COc1ccc(CN2CCO[C@H](COc3ccc(OC)cc3)C2)cc1 | 
 |  | COc1ccc(CN2CCO[C@H](COc3ccccn3)C2)cc1Cl | inhibition [4]: 37%
69 | 19.1 | Fc1cc(CN2CCO[C@H](COc3ccccc3)C2)ccc1Cl | Fu [3]: 0.006; Fu (Plasma): 0.012
150 | 42 | Clc1ccc(CN2CCO[C@H](COc3ccccc3)C2)cc1 | Fu [3]: 0.007; Fu (Plasma): 0.007; concentration at 0.25 h [5]: 42.5 ng/mL; concentration at 0.25 h [6]: 197 ng/g; Kp [7]: 4.62
58 | 16.2 | Fc1cc(CN2CCO[C@H](COc3ccccc3)C2)ccc1C(F)(F)F | Fu [3]: 0.002; Fu (Plasma): 0.007
130 | 36 | COc1cccc(OC[C@@H]2CN(Cc3ccc(Cl)cc3)CCO2)c1 | 
 |  | Clc1ccc(CN2CCO[C@H](COc3cncnc3)C2)cc1 | inhibition [4]: 76%
3830 | 1060 | Fc1cccc2[nH]cc(CN3CCO[C@H](COc4ccccc4)C3)c12 | 
 |  | COc1ccc(CN2CCO[C@H](COc3ncccn3)C2)cc1 | inhibition [4]: 8%
160 | 44 | COc1ccc(CN2CCO[C@H](COc3ccccc3)C2)cc1 | 
42 | 11.6 | COc1cc(CN2CCO[C@H](COc3ccccc3)C2)ccc1F | 
130 | 36 | COc1ccc(CN2CCO[C@H](COc3cccc(C#N)c3)C2)cc1Cl | 
 |  | COc1ccc(CN2CCO[C@H](COc3ccccn3)C2)cc1 | inhibition [4]: 57%
